ChEMBL document CHEMBL1125695, “Potential anti-AIDS drugs. Lipophilic, adenosine deaminase-activated prodrugs” (J Med Chem, 1991)

Assays:
[1] = Partition coefficient (logP); type: physicochemical; details: octanol/water
Method in brief: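 Microscale shake-flask method: compound from DMSO stock into 1.0 mL octanol-saturated 0.01 M potassium phosphate pH 7.0, then mixed with 1.0 mL buffer-saturated n-octanol at 24–26 °C. Stood 15 min, phases centrifuged, each analysed by HPLC. P is the octanol/buffer peak-area ratio; mean ± SD of three independent determinations.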

[2] = Anti-HIV activity (% protection) in ATH-8 cells at 5 uM in presence of 2'-deoxycoformycin at 10 uM; type: functional, Homo sapiens
Method in brief: (§1)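 CD4+ ATH8 cells (200 000) exposed 1 h to cell-free HIV-1/IIIB, 43 TCID50 (1087 for one analogue), resuspended in 2 mL IL-2 medium with 15% fetal calf serum, cultured at 37 °C in 5% CO2 with or without compound; dCF alone 5 μM. Day 8 viable cells counted by dye exclusion. % protection and % toxicity computed versus infected-untreated and uninfected-untreated cells; ≤0 given as 0%. Minimum two separate experiments; representative test reported.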

[3] = Anti-HIV activity (% toxicity) in ATH-8 cells at 5 uM in absence of 2'-deoxycoformycin at 10 uM; type: cell-based; details: human, ath-8, 5 µM; method in brief: as §1
[4] = Kinetic parameter relative rate measured at 50 uM at pH 7.4 and 37 degree Centigrade; type: ADME; details: pH 7.4, 50 µM
Method in brief: (§2)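 Calf intestinal mucosa adenosine deaminase with dideoxynucleoside substrates in 0.01 M Tris pH 7.4 at 37 °C. Aliquots quenched with cold 2 μM 2'-deoxycoformycin, ultrafiltered, and substrate loss followed by reversed-phase HPLC (CH3CN in pH 7.0 phosphate). Relative rates taken at 50 μM substrate with 0.7 unit/mL enzyme, referenced to ddA = 100.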

[5] = Anti-HIV activity (% toxicity) in ATH-8 cells at 5 uM in presence of 2'-deoxycoformycin at 10 uM; type: cell-based; details: human, ath-8, 5 µM; method in brief: as §1
[6] = Anti-HIV activity (% protection) in ATH-8 cells at 5 uM in absence of 2'-deoxycoformycin at 10 uM; type: functional, Homo sapiens; method in brief: as §1
[7] = Kinetic parameter Vmax at pH 7.4 and 37 degree Centigrade; type: ADME; method in brief: as §2
[8] = Anti-HIV activity (% protection) in ATH-8 cells at 5 uM in absence of 2'-deoxycoformycin at 50 uM; type: functional, Homo sapiens; method in brief: as §1
[9] = Anti-HIV activity (% toxicity) in ATH-8 cells at 5 uM in presence of 2'-deoxycoformycin at 100 uM; type: cell-based; details: human, ath-8, 5 µM; method in brief: as §1
[10] = Anti-HIV activity (% toxicity) in ATH-8 cells at 5 uM in presence of 2'-deoxycoformycin at 50 uM; type: cell-based; details: human, ath-8, 5 µM; method in brief: as §1
[11] = Anti-HIV activity (% toxicity) in ATH-8 cells at 5 uM in presence of 2'-deoxycoformycin at 0 uM; type: cell-based; details: human, ath-8, 5 µM; method in brief: as §1
[12] = Anti-HIV activity (% toxicity) in ATH-8 cells at 5 uM in absence of 2'-deoxycoformycin at 20 uM; type: cell-based; details: human, ath-8, 5 µM; method in brief: as §1
[13] = Anti-HIV activity (% toxicity) in ATH-8 cells at 5 uM in absence of 2'-deoxycoformycin at 0 uM; type: cell-based; details: human, ath-8, 5 µM; method in brief: as §1
[14] = Anti-HIV activity (% protection) in ATH-8 cells at 5 uM in presence of 2'-deoxycoformycin at 0 uM; type: functional, Homo sapiens; method in brief: as §1
[15] = Anti-HIV activity (% protection) in ATH-8 cells at 5 uM in presence of 2'-deoxycoformycin at 50 uM; type: functional, Homo sapiens; method in brief: as §1
[16] = Anti-HIV activity (% toxicity) in ATH-8 cells at 5 uM in presence of 2'-deoxycoformycin at 20 uM; type: cell-based; details: human, ath-8, 5 µM; method in brief: as §1
[17] = Anti-HIV activity (% protection) in ATH-8 cells at 5 uM in presence of 2'-deoxycoformycin at 20 uM; type: functional, Homo sapiens; method in brief: as §1
[18] = Anti-HIV activity (% toxicity) in ATH-8 cells at 5 uM in absence of 2'-deoxycoformycin at 50 uM; type: cell-based; details: human, ath-8, 5 µM; method in brief: as §1
[19] = Anti-HIV activity (% toxicity) in ATH-8 cells at 5 uM in absence of 2'-deoxycoformycin at 100 uM; type: cell-based; details: human, ath-8, 5 µM; method in brief: as §1
[20] = Anti-HIV activity (% protection) in ATH-8 cells at 5 uM in absence of 2'-deoxycoformycin at 20 uM; type: functional, Homo sapiens; method in brief: as §1
[21] = Anti-HIV activity (% protection) in ATH-8 cells at 5 uM in presence of 2'-deoxycoformycin at 100 uM; type: functional, Homo sapiens; method in brief: as §1
[22] = Anti-HIV activity (% protection) in ATH-8 cells at 5 uM in absence of 2'-deoxycoformycin at 100 uM; type: functional, Homo sapiens; method in brief: as §1
[23] = Anti-HIV activity (% protection) in ATH-8 cells at 5 uM in absence of 2'-deoxycoformycin at 0 uM; type: functional, Homo sapiens; method in brief: as §1
[24] = Anti-HIV activity (% toxicity) in ATH-8 cells at 5 uM in absence of 2'-deoxycoformycin at 5 uM; type: cell-based; details: human, ath-8, 5 µM; method in brief: as §1
[25] = Anti-HIV activity (% protection) in ATH-8 cells at 5 uM in absence of 2''-deoxycoformycin at 5 uM; type: functional, Homo sapiens; method in brief: as §1
[26] = Anti-HIV activity (% protection) in ATH-8 cells at 5 uM in presence of 2'-deoxycoformycin at 5 uM; type: functional, Homo sapiens; method in brief: as §1
[27] = Anti-HIV activity (% toxicity) in ATH-8 cells at 5 uM in presence of 2'-deoxycoformycin at 5 uM; type: cell-based; details: human, ath-8, 5 µM; method in brief: as §1
[28] = (§3) Anti-HIV activity (% toxicity) in ATH-8 cells at 5 uM; type: cell-based; details: human, ath-8, 5 µM; method in brief: as §1
[29] = Anti-HIV activity (%protection) in ATH-8 cells at 5 uM in absence of 2'-deoxycoformycin at 5 uM; type: functional, Homo sapiens; method in brief: as §1
[30] = Anti-HIV activity (%protection) in ATH-8 cells at 5 uM in absence of 2''-deoxycoformycin at 100 uM; type: functional, Homo sapiens; method in brief: as §1
[31] = Anti-HIV activity (%protection) in ATH-8 cells at 5 uM in absence of 2''-deoxycoformycin at 20 uM; type: functional, Homo sapiens; method in brief: as §1
[32] = as §3; type: cell-based; details: human, ath-8, 5 µM; method in brief: as §1; remark: listed apart in the source
[33] = (§4) Anti-HIV activity (%toxicity) in ATH-8 cells at 5 uM; type: cell-based; details: human, ath-8, 5 µM; method in brief: as §1
[34] = Anti-HIV activity (%protection) in ATH-8 cells at 5 uM in absence of 2''-deoxycoformycin at 50 uM; type: functional, Homo sapiens; method in brief: as §1
[35] = Anti-HIV activity (%protection) in ATH-8 cells at 5 uM in absence of 2''-deoxycoformycin at 0 uM; type: functional, Homo sapiens; method in brief: as §1
[36] = as §4; type: cell-based; details: human, ath-8, 5 µM; method in brief: as §1; remark: listed apart in the source
[37] = as §4; type: cell-based; details: human, ath-8, 5 µM; method in brief: as §1; remark: listed apart in the source
[38] = (§5) Anti-HIV activity in ATH-8 cells at 5 uM in absence of 2''-deoxycoformycin at 20 uM; type: cell-based; details: human, ath-8, 5 µM; method in brief: as §1
[39] = as §5; type: functional, Homo sapiens; method in brief: as §1

CNc1nc(C)nc2c1ncn2[C@@H]1O[C@H](CO)C[C@@H]1F
logP [1]: 0.64

Cc1nc(N)c2ncn([C@@H]3O[C@H](CO)C[C@@H]3F)c2n1
logP [1]: 0.12

Nc1ncnc2c1ncn2[C@H]1CC[C@@H](CO)O1
Protection [2]: 86% | Toxicity [3]: 0% | Relative rate [4]: 100 | Toxicity [5]: 22% | Protection [6]: 100% | logP [1]: -0.29 | Vmax [7]: 1.32 µmol/min/unit

OCC1CC(F)C(n2cnc3c(Cl)ncnc32)O1 (configuration not stated)
Protection [2]: 15% | Protection [8]: 53% | Toxicity [3]: 5% | Relative rate [4]: 0.06 | Toxicity [9]: 72% | Toxicity [10]: 56% | Toxicity [5]: 49% | Toxicity [11]: 14% | Toxicity [12]: 26% | Protection [6]: 48% | Toxicity [13]: 0% | logP [1]: 0.32 | Vmax [7]: 0.026 µmol/min/unit | Protection [14]: 3% | Protection [15]: 14% | Toxicity [16]: 58% | Protection [17]: 11% | Toxicity [18]: 46% | Toxicity [19]: 52% | Protection [20]: 57% | Protection [21]: 17% | Protection [22]: 35% | Protection [23]: 0%

Cc1nc2c(N)ncnc2n1C1OC(CO)CC1F (configuration not stated)
logP [1]: 0.1

CNc1ncnc2c1ncn2C1OC(CO)CC1F (configuration not stated)
Protection [2]: 2% | Toxicity [24]: 0% | Protection [25]: 13% | Protection [8]: 37% | Toxicity [3]: 0% | Relative rate [4]: 0.04 | Toxicity [9]: 70% | Toxicity [10]: 46% | Toxicity [5]: 7% | Toxicity [11]: 11% | Protection [26]: 1% | Toxicity [27]: 3% | Toxicity [12]: 0% | Protection [6]: 24% | Toxicity [13]: 0% | logP [1]: 0.27 | Vmax [7]: 0.00055 µmol/min/unit | Protection [14]: 0% | Protection [15]: 0% | Toxicity [16]: 0% | Protection [17]: 0% | Toxicity [18]: 6% | Toxicity [19]: 44% | Protection [20]: 32% | Protection [21]: 0% | Protection [22]: 27% | Protection [23]: 0%

OCC1CC(F)C(n2cnc3cncnc32)O1 (configuration not stated)
logP [1]: -0.4

OCC1CC(F)C(n2cnc3c(O)ncnc32)O1 (configuration not stated)
logP [1]: -1.21

Nc1c2ncn(C3OC(CO)CC3F)c2nc[n+]1[O-] (configuration not stated)
logP [1]: -1.38

O=C(Nc1ncnc2c1ncn2C1OC(CO)CC1F)c1ccccc1 (configuration not stated)
Toxicity [28]: 2% | Protection [29]: 8% | Protection [30]: 21% | Protection [31]: 30% | Toxicity [32]: 8% | Toxicity [33]: 0% | logP [1]: 0.73 | Protection [34]: 29% | Protection [35]: 0% | Toxicity [36]: 0% | Toxicity [37]: 0%

O=c1[nH]cnc2c1ncn2[C@H]1CC[C@@H](CO)O1 [DIDANOSINE]
Toxicity [38]: 0% | Protection [39]: 100%

Nc1ncnc2c1ncn2[C@@H]1O[C@H](CO)C[C@@H]1F [LODENOSINE]
Protection [8]: 84% | Relative rate [4]: 6 | Toxicity [10]: 54% | Toxicity [11]: 11% | Toxicity [12]: 0% | Toxicity [13]: 0% | Vmax [7]: 0.23 µmol/min/unit | Protection [14]: 0% | Protection [15]: 48% | Toxicity [16]: 17% | Protection [17]: 68% | Toxicity [18]: 0% | Protection [20]: 70% | Protection [23]: 0%

Nc1ccn([C@H]2CC[C@@H](CO)O2)c(=O)n1 [ZALCITABINE]
logP [1]: -1.33

Cc1cn([C@H]2C[C@H](N=[N+]=[N-])[C@@H](CO)O2)c(=O)[nH]c1=O [ZIDOVUDINE]
logP [1]: 0.05
